Rows were chosen to be rich in hits. Some 1.5% of all compounds tested hit in one or more screens of this group.
PREPL inh: inhibitors of human prolyl oligopeptidase-like enzyme PREPL; Q4J6C6; recombinant PREPL, fluorescence polarization activity-based probe; inhibition, % at 5.96 µM; 320,000 compounds, 0.68% hits; AID 2751; in the data active means inhibition above about 43%;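 further: 0% = enzyme with DMSO and 100% = wells lacking enzyme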
Target sequence (Q4J6C6 whole entry, looked up): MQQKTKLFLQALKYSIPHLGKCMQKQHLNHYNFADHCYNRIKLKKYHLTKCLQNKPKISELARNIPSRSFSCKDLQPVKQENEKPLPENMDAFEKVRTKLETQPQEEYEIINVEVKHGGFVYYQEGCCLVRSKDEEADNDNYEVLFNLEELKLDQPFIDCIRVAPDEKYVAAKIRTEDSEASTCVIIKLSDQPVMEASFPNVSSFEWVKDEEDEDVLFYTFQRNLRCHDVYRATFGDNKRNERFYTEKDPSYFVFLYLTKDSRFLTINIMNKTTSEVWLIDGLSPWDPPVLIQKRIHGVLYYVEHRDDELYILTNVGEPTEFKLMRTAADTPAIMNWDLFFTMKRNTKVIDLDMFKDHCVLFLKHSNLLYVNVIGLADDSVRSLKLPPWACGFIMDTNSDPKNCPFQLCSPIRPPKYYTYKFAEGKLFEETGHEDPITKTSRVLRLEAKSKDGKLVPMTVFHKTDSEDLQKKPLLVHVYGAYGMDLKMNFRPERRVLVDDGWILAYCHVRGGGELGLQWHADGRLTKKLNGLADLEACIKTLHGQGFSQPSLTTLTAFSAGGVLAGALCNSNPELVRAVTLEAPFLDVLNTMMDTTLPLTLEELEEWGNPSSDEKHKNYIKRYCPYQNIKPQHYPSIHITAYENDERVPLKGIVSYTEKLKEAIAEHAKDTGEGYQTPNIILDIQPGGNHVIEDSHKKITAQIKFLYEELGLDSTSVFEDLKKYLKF
UBC13 inh: blocks human UBC13 polyubiquitin chain formation; AID 485273; 330,000 compounds, 0.47% hits; inhibition, % at 20 µM; TR-FRET; P61088; in the data active means inhibition above about 45%, passing the limit was not always enough
UCH37 DUB inh: human UCH37 deubiquitinating enzyme inhibition. Q9Y5K5. purified proteasome/UCH37, Ub-AMC cleavage fluorescence. inhibition, % (no concentration beside the values). 330,000 compounds, 0.33% hits. AID 588478;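 active means mean inhibition over replicate wells above about 20%, limit read from the data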;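 further: 0% = compound-free wells with enzyme and 100% = wells lacking proteasome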
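system = Proteasome-associated human UCH37 deubiquitinase | amount = 0.15 nM proteasome as dispensed | medium = pH 7.4 Tris-HCl (50 mM) with ovalbumin, ATP-MgCl2, DTT | incubation = 30 min preincubation with enzyme, 25 min cleavage at room temperature | detection = AMC fluorescence 355/460 nm | read-out basis = percent inhibition | controls = no-proteasome and no-compound wells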
Apaf-1 inh: blocks human Apaf-1 apoptosome activity. O14727. 330,000 compounds, 0.71% hits. reconstituted apoptosome caspase-3 activity, DEVD-Rh110 fluorescence. AID 489030. inhibition, % at 20 µM; active means inhibition of at least 40% at 20 µM;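 further: plate controls were DMSO wells for no effect and DEVD-CHO caspase inhibitor wells for full effect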
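System: reconstituted apoptosome with Apaf-1, cytochrome c, caspase-9, procaspase-3, dATP; Signal: Rh110 fluorescence intensity; Schedule: 30 min compound preincubation, 50 min activation, room temperature; Reagent: cytochrome c trigger plus (Z-DEVD)2-Rh110 caspase-3 substrate.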
Apaf-1 inh conf2: confirmation of Apaf-1 inhibitors | inhibition, % at 20 µM | AID 504614 | shares compounds with Apaf-1 inh | 1,800 compounds, 25% hits | reconstituted apoptosome, caspase-3 DEVD-Rh110 fluorescence;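 active means mean inhibition of at least 40% at 20 µM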;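 further: plate controls were DMSO wells for no effect and DEVD-CHO caspase inhibitor control wells for full effect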
Rh110 interf inh: counter-screen for Apaf-1 inhibitors: fluorescence interference; activation (fluorescence interference), % at 20 µM; 1,800 tested, under 10 active; Rh110 fluorescence interference, quenched caspase reaction; shares compounds with Apaf-1 inh;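 active means signal rise of 40% or more at 20 µM, treated as a fluorescence artifact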
Apaf1 inh interf: counter-screen for Apaf-1 inhibitors: fluorescence interference, dose response. shares compounds with Apaf-1 inh. fluorescence interference counterscreen, Apaf-1 assay format. IC50, µM. 460 tested, under 10 active. AID 588538; call rule not given here
The depositor's hits bear a star; nt = no result shown.

SMILES	PREPL inh	UBC13 inh	UCH37 DUB inh	Apaf-1 inh	Apaf-1 inh conf2	Rh110 interf inh	others
CCN1CCN(Cc2ccc(NC(=O)c3cc(NC(=O)c4ccno4)cc(OC)c3)cc2C(F)(F)F)CC1	0.8	27.3	1.2	15.2	nt	nt
Cc1cccc(OC(C)C(=O)NN=Cc2ccncc2)c1 (stereo not drawn)	nt	nt	-0.7	nt	nt	nt
CN1CCN(c2ccc(NC(=O)COc3ccccc3)cc2Cl)CC1	nt	2.6	4.0	49.5*	15.1	6.3
Cc1ccc(NC(=O)COc2ccccc2)cc1Cl	-0.8	-7.4	-2.5	7.6	nt	nt
CC1CC2(CCCCC2)N2C(=O)C(=O)c3cccc1c32 (stereo not drawn)	12.8	-11.2	2.9	41.0*	40.7*	4.6	Apaf1 inh interf=>100
CCCCn1c(SCC(=O)Nc2cc(C)on2)nc2ccsc2c1=O	11.6	5.8	1.6	-8.0	nt	nt
O=C1c2ccccc2C(=O)c2c1oc(C(F)(F)F)c2C(=O)c1ccccc1	1.7	-40.7	24.4*	78.6*	85.2*	1.3	Apaf1 inh interf=>100
COc1ccc(CN(C)C(=O)c2cc(S(=O)(=O)NCc3ccccc3)ccc2C)c(OC)c1	9.7	32.6	3.6	61.4*	40.0*	11.1	Apaf1 inh interf=>100
Cc1csc(=NN=Cc2cccc([N+](=O)[O-])c2)n1Cc1ccco1	nt	nt	2.4	nt	nt	nt
COc1ccc(NC(=O)c2cccnc2Cl)c(S(=O)(=O)N2CCOCC2)c1	20.4	-8.6	0.3	0.7	nt	nt
CN1C(=O)CC(Nc2cccc3cccc(N)c23)C1=O (stereo not drawn)	5.8	-12.8	6.1	53.9*	11.8	2.6
CCC(C)c1ccc(OCCn2cc(C=NNC(=O)CSc3nnc(C)s3)c3ccccc32)cc1 (stereo not drawn)	nt	nt	2.0	nt	nt	nt
COCCCOc1cc(NCc2ccccc2)c2ncn(C(C)C)c2c1	21.0	3.4	0.2	40.9*	27.0	7.1
COc1ccccc1/C=C/C=NNc1cccc(C(=O)O)c1	nt	nt	3.2	nt	nt	nt
COCCNC(=S)NN=Cc1c(C)[nH]c2ccccc12	nt	nt	11.7	nt	nt	nt
O=C(NN=Cc1ccc2c(c1)OCO2)c1ccc2c(c1)OCO2	nt	nt	-79.9	nt	nt	nt
COc1ccc(C=Nn2c(SC)nnc(C(C)(C)C)c2=O)c(OC)c1	nt	nt	-3.3	nt	nt	nt
Cc1cc2ccccc2c(=O)[nH]1	0.6	4.4	-15.2	-17.6	nt	nt
CCc1ccc(NC(=O)COc2ccc(F)cc2C(=O)c2cnn(-c3ccccc3)c2)cc1	-9.9	7.0	4.0	16.7	nt	nt
O=c1[nH]c(Nc2ccc(F)cc2)cc2ccccc12	31.0	-17.9	-112.8	95.1*	91.5*	7.8	Apaf1 inh interf=>100
N#Cc1sc2nc(-c3ccccc3)cc(-c3ccco3)c2c1N	33.7	-16.9	8.8	89.6*	13.9	-3.8
O=C(O)CCNc1cc(N2CCN(C(=O)c3ccco3)CC2)c2noc3c2c1C(=O)c1ccccc1-3	37.5	-139.8	nt	81.3*	73.0*	1.5	Apaf1 inh interf=13.2*
CCC(=NNC(=O)C(N)=O)c1ccccc1O	nt	nt	3.2	nt	nt	nt
CC(=NNc1cccc(C(=O)O)c1)c1ccc(Cl)s1	nt	nt	10.6	nt	nt	nt
O=C(Cc1ccccc1Cl)NN=Cc1cccnc1	nt	nt	-1.1	nt	nt	nt
SMILES	PREPL inh	UBC13 inh	UCH37 DUB inh	Apaf-1 inh	Apaf-1 inh conf2	Rh110 interf inh	others
C/C=N/NC(=O)c1cc(Br)ccc1O	17.9	-2.3	nt	57.1*	3.4	9.1
CN1CCN(C2=C(NS(=O)(=O)c3ccccc3)C(=O)c3ccccc3C2=O)CC1	22.1	-82.5	11.7	78.5*	44.8*	6.3	Apaf1 inh interf=>100
CCCCC1S/C(=N/N=Cc2ccco2)NC1=O (stereo not drawn)	nt	nt	5.3	nt	nt	nt
CCOc1ccc(-c2cc(C(=O)NCCCn3ccnc3)c3cc(Br)ccc3n2)cc1	-3.3	3.4	nt	42.5*	-0.6	9.1
COc1ccc(N(CC(=O)NC2CCCCC2)C(=O)c2snc(C(N)=O)c2N)cc1	-2.1	23.0	-31.4	10.2	nt	nt
CCOc1ccc2nc(N(CCN(C)C)C(=O)c3ccc4c(c3)CCCC4)sc2c1	9.0	2.9	4.7	54.7*	13.8	-0.9
C[C@H](CO)N1C[C@H](C)[C@@H](CN(C)Cc2ccc(Cl)c(Cl)c2)Oc2c(NC(=O)Cc3ccccc3)cccc2C1=O	14.3	-0.9	2.8	43.6*	23.9	2.2
CC(=O)Oc1cccc(C=c2sc3nc(-c4ccco4)nn3c2=O)c1	nt	nt	1.7	nt	nt	nt
O=C(c1ccccc1)c1coc2c1C(=O)c1ccccc1C2=O	17.2	-47.5	15.1	63.6*	69.5*	6.5	Apaf1 inh interf=>100
O=c1[nH]c(Nc2ccccc2Cl)cc2ccccc12	19.9	-60.7	-14.8	98.1*	79.0*	13.8	Apaf1 inh interf=>100
C=CCNC(=S)NN=Cc1ccc(-c2cccc([N+](=O)[O-])c2)o1	nt	nt	5.5	nt	nt	nt
Cc1cccc(N=Cc2c(C)[nH]n(-c3ccccc3)c2=O)n1	nt	nt	7.0	nt	nt	nt
COc1cc(C=NNc2ccccc2C(F)(F)F)ccc1O	nt	nt	3.0	nt	nt	nt
C[C@H](CO)N1C[C@H](C)[C@@H](CN(C)Cc2ccccc2)Oc2c(NC(=O)Cc3ccccc3)cccc2C1=O	16.5	18.6	4.7	22.2	nt	nt
COc1cc([C@H]2c3[nH]c4ccccc4c3C[C@H]3C(=O)N4[C@@H](c5cc(OC)c(OC)c(OC)c5)c5[nH]c6ccccc6c5C[C@H]4C(=O)N23)cc(OC)c1OC	2.3	-55.0	1.5	-1.1	nt	nt
COc1ccc(OC)c(C2=NOC(C(=O)Nc3ccc4c(c3)OCCO4)C2)c1 (stereo not drawn)	-4.2	5.0	-2.0	41.7*	5.5	0.7
O=c1nccc(NN=Cc2cccc(O)c2)[nH]1	nt	nt	11.8	nt	nt	nt
CC(C)(CNC(=O)Cc1ccc(Br)cc1)N1CCOCC1	-4.1	-1.3	0.9	2.6	nt	nt
O=C(CC1Nc2cccc3cccc(c23)NC1=O)Nc1ccc(F)cc1 (stereo not drawn)	33.3	-52.2	-3.1	95.6*	19.6	7.1
Cc1cc(C)c(S(=O)(=O)NCc2ccc3c(c2)cc(C)n3C)c(C)c1	-16.9	6.0	4.5	44.0*	3.1	-1.4
Cc1[nH]n(-c2ccccc2)c(=O)c1/C=N/NC(=O)c1cccc([N+](=O)[O-])c1	10.2	-32.4	nt	55.7*	53.1*	1.5	Apaf1 inh interf=>100
O=C(Nc1ccc(-c2nc3ccc(NC(=O)c4cccs4)cc3[nH]2)cc1)c1cccs1	10.6	41.2	-62.3	68.9*	90.0*	6.7	Apaf1 inh interf=>100
Cc1cc(C)nc(-n2nc(C)cc2NC(=O)CN2CCc3ccccc3C2)n1	7.6	-7.7	5.6	54.2*	15.4	-1.6
COc1cccc(CN(C)C(=O)c2ccc(C)c(S(=O)(=O)N3CCCCC3)c2)c1	1.9	24.9	3.1	40.1*	39.5	11.3
Cc1ccc(-c2cc(C(=O)NN=C/C=C/c3ccccc3)n[nH]2)s1	nt	nt	2.9	nt	nt	nt
Cn1ncc([N+](=O)[O-])c1C(=O)NN=Cc1cccc([N+](=O)[O-])c1	nt	nt	6.0	nt	nt	nt
CCN1CCN(CCNC(=O)c2ccc(/C=C3\Sc4ccccc4N(Cc4ccccc4F)C3=O)cc2)CC1	-27.6	37.6	-12.5	41.3*	27.1	6.2
COC1=C(Nc2ccccc2OC)C(=O)c2ccccc2C1=O	-0.5	-140.6	8.0	54.5*	14.1	11.2

Screening data deposited in PubChem by several laboratories.
